The values that follow come from ChEMBL document CHEMBL2396522, “Synthesis and pharmacological profiling of analogues of benzyl quinolone carboxylic acid (BQCA) as allosteric modulators of the M1 muscarinic receptor” (J Med Chem, 2013).

The structures appear in SMILES notation.

In one experiment the target is T1, Muscarinic acetylcholine receptor M1 (Homo sapiens, UniProt P11229).
T1 sequence (P11229 whole entry): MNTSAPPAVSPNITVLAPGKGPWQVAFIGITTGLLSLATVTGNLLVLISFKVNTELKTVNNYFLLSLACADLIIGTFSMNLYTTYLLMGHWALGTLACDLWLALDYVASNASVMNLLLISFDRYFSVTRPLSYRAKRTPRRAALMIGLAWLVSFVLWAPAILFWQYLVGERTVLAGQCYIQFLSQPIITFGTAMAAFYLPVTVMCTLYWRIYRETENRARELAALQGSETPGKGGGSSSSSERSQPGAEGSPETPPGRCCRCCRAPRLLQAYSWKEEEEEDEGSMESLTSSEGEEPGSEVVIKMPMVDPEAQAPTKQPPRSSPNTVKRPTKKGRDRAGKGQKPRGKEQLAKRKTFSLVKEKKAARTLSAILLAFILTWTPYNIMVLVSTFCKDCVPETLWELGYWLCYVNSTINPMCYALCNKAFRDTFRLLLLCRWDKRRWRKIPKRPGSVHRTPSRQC
Briefly: Agonist activity at human muscarinic M1 acetylcholine receptor expressed CHO cells assessed as intracellular calcium mobilization after 1 hr by Fluo-4-AM based fluorescence assay. The experiment is classed as functional, cell-based. The gist of the method:
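FlpInCHO cells stably expressing human M1 were seeded at 20000/well, grown 8 h at 37 °C in DMEM with 5% FBS, and serum-starved overnight. They were loaded 1 h at 37 °C with 1 μM Fluo-4-AM in HEPES Ca2+ buffer (0.5% BSA, 4 mM probenecid, pH 7.4). Modulator alone was added at 20 s and fluorescence was read at 485/520 nm over 100 s. Peak minus baseline was normalized to 100 μM ATP. Efficacy came from an operational model of allosteric agonism.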
On the technique in general: Calcium assays in cells follow changes in intracellular calcium, usually with a dye or a luminescent sensor.
The EC50 is the concentration at which the effect is half-maximal. In the case of `COc1ccc(Cn2cc(C(=O)O)c(=O)c3c(F)ccc(F)c32)cc1`, the EC50 worked out at 31.6 nM.

In a further experiment the target is T2, Muscarinic acetylcholine receptor M1 (Homo sapiens) (UniProt P11229).
T2 sequence (whole entry): T1 sequence (P11229 whole entry)
The experiment in a line: Displacement of [3H]-NMS from human muscarinic M1 acetylcholine receptor expressed CHO cells after 4 hrs by scintillation counting. The experiment is classed as cell-based. The gist of the method: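 Whole FlpInCHO cells stably expressing human M1 mAChR, 20000/well, grown 8 h at 37 °C then serum-starved overnight. Binding buffer 10 mM HEPES, 100 mM NaCl, 10 mM MgCl2, pH 7.4. […] Ice-cold 0.9% NaCl washes, scintillation counting. Curves fitted to allosteric ternary complex model giving pKB and log α.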
A general note: Loss of bound radioactivity is the signal in a displacement assay; it reports binding, not function.
A word on the pKb: it is −log10 of the Kb, conventionally taken in molar units. Read a low pKb as a high Kb. `COc1ccc(Cn2cc(C(=O)NC(C)=O)c(=O)c3c(F)ccc(F)c32)cc1` gave a pKb of 4.35.
Same read-out and setting: in the case of `O=C(O)c1cn(Cc2ccc(-c3ccccc3)cc2)c2c(F)ccc(F)c2c1=O` it was 5.36; in that of `CCOC(=O)c1cn(Cc2ccc(-c3ccccc3)cc2)c2c(OC)ccc(F)c2c1=O`, 5.32; in that of `COc1ccc(Cn2cc(C(=O)O)c(=O)c3ccccc32)cc1`, 4.72.
On to `CCOC(=O)c1cn(Cc2ccc(-c3ccccc3)cc2)c2c(OC)cccc2c1=O`, for which the pKb turned out to be 4.08.
On the same count and under the same terms, in the case of `CCOC(=O)c1cn(Cc2ccc(OC)cc2)c2c(OC)ccc(F)c2c1=O` it was 4.82; in that of `COc1ccc(Cn2cc(C(=O)NS(C)(=O)=O)c(=O)c3c(F)ccc(F)c32)cc1`, 4.63; in that of `COc1ccc(Cn2cc(C(=O)N3CCCCC3)c(=O)c3c(F)ccc(F)c32)cc1`, 4.71.
Compound `CC(C)(C)OC(=O)N1CCC(Cn2cc(C(=O)O)c(=O)c3ccccc32)CC1` showed a pKb of 4.7. The pKb values of the last two compounds are within 0.2 log units of each other.
The same measure, in the same setting: in the case of `COc1cccc2c1c(=O)c(C(=O)O)cn2Cc1ccc(-c2ccccc2)cc1` it was 5.67; in that of `COc1ccc(Cn2cc(C(=O)O)c(=O)c3cccc(OC)c32)cc1`, 4.75; in that of `COc1ccc(Cn2cc(C(=O)NO)c(=O)c3c(F)ccc(F)c32)cc1`, 4.8.
The same measure, in the same setting: next, `O=C(O)c1cn(Cc2ccccc2-c2ccccc2)c2c(F)ccc(F)c2c1=O`: 5; `COc1ccc(-n2cc(C(=O)O)c(=O)c3ccccc32)cc1`: 4.65; `COc1ccc(Cn2cc(C(=O)O)c(=O)c3c(F)ccc(OC)c32)cc1`: 4.86.
In turn, `COc1ccc(Cn2cc(C(=O)NCCO)c(=O)c3c(F)ccc(F)c32)cc1` displayed a pKb of 4.65.
Take `O=C(O)c1cn(-c2ccc(-c3ccccc3)cc2)c2ccccc2c1=O`: the pKb amounted to 4.73.
Compound `COc1ccc(Cn2cc(C(=O)O)c(=O)c3c(OC)cccc32)cc1` registered a pKb of 4.62.
On the same count and under the same terms, next, `CCOC(=O)c1cn(Cc2ccc(OC)cc2)c2c(OC)cccc2c1=O`: 4.51; `CCOC(=O)c1cn(Cc2ccc(OC)cc2)c2cccc(OC)c2c1=O`: 4.22.
On the same count and under the same terms, next, `O=C(O)c1cn(Cc2cccc(-c3ccccc3)c2)c2c(F)ccc(F)c2c1=O`: 5.55; `O=C(O)c1cn(CC2CCN(C(=O)Nc3ccccc3)CC2)c2ccccc2c1=O`: 4.66.
On the same count and under the same terms, next, `O=C(O)c1cn(Cc2ccc(-c3ccccc3)cc2)c2c(F)ccc(O)c2c1=O`: 5.55.
Regarding `O=C(O)c1cn(CC2CCN(Cc3ccccc3)CC2)c2ccccc2c1=O`, the pKb was determined as 5.13.
`CCNC(=O)c1cn(Cc2ccc(OC)cc2)c2c(F)ccc(F)c2c1=O` displayed a pKb of 5.78.
For `CNC(=O)c1cn(Cc2ccc(OC)cc2)c2c(F)ccc(F)c2c1=O`, the pKb came out at 4.92.
`COc1cccc2c(=O)c(C(=O)O)cn(Cc3ccc(-c4ccccc4)cc3)c12` registered a pKb of 5.71.
`COc1ccc(Cn2cc(C(=O)NN3CCCCC3)c(=O)c3c(F)ccc(F)c32)cc1` displayed a pKb of 5.07.
The compound `NCC#Cc1ccc(Cn2cc(C(=O)O)c(=O)c3c(F)ccc(F)c32)cc1` returned a pKb of 4.96.
On the same count and under the same terms, next, `COc1ccc(F)c2c(=O)c(C(=O)O)cn(Cc3ccc(-c4ccccc4)cc3)c12`: 5.84; `COc1ccc(Cn2cc(C(=O)N[C@H]3CCCC[C@@H]3O)c(=O)c3c(F)ccc(F)c32)cc1`: 4.99; `CCOC(=O)c1cn(Cc2ccc(OC)cc2)c2c(F)ccc(F)c2c1=O`: 5.12.
On the same count and under the same terms, in the case of `COc1ccc(Cn2cc(C#N)c(=O)c3c(F)ccc(F)c32)cc1` it was 4.66.
On the same count and under the same terms, next, `COc1ccc(Cn2cc(C(N)=O)c(=O)c3c(F)ccc(F)c32)cc1`: 5.17; `COc1ccc(Cn2cc(-c3nnn[nH]3)c(=O)c3c(F)ccc(F)c32)cc1`: 4.97.
In turn, `COc1ccc(Cn2cc(C(=O)N(C)C)c(=O)c3c(F)ccc(F)c32)cc1` registered a pKb of 4.48.
In turn, `COc1ccc(Cn2cc(C(=O)O)c(=O)c3c(F)ccc(F)c32)cc1` came in with a pKb of 4.96.
For `CCOC(=O)c1cn(Cc2ccc(-c3ccccc3)cc2)c2c(F)ccc(F)c2c1=O`, the pKb amounted to 3.75.
Regarding `CCOC(=O)c1cn(Cc2ccc(-c3ccccc3)cc2)c2cccc(OC)c2c1=O`, the pKb was 5.16.
On the same count and under the same terms, in the case of `COc1ccc(Cn2cc(C(=O)N3CCOCC3)c(=O)c3c(F)ccc(F)c32)cc1` it was 4.97.
On the same count and under the same terms, next, `COc1ccc(Cn2cc(C(=O)NCc3ccccc3)c(=O)c3c(F)ccc(F)c32)cc1`: 4.63.
Turning to `O=C(O)c1cn(CC2CCNCC2)c2ccccc2c1=O`, the pKb stood at 4.82.
`COc1ccc(Cn2cc(C(=O)Nc3ccccc3)c(=O)c3c(F)ccc(F)c32)cc1`: the pKb was found to be 4.8.

The target of a further experiment is T1, Muscarinic acetylcholine receptor M1. The experiment in a line: Allosteric modulation of human muscarinic M1 acetylcholine receptor expressed CHO cells assessed as intracellular calcium mobilization after 1 hr by Fluo-4-AM based fluorescence assay. Format: functional, cell-based. Put shortly: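 Cells were FlpInCHO-hM1, serum-starved overnight, then loaded 1 h at 37 °C with 1 μM Fluo-4-AM in Ca2+ buffer (pH 7.4, 4 mM probenecid). ACh titrations with or without increasing modulator concentrations were co-added at 20 s. Curves were fitted to an operational model of allosterism (αβ, τB). Experiments were done three to four times in duplicate.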
As for `COc1ccc(Cn2cc(C(=O)O)c(=O)c3c(F)ccc(F)c32)cc1`, the half-maximal effective concentration (EC50) is 31.6 nM.
